How the values were obtained:
RAW264.7 [1] = test: Antiinflammatory activity in mouse RAW264.7 cells assessed as reduction in LPS-induced TNFalpha production by measuring TNFalpha levels at 30 uM pretreated for 1 hr followed by LPS-challenge measured after 20 to 24 hrs by ELISA relative to control; assay type: functional; design: scale not given: the % may be the effect or the level left
Outline: (§1)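 RAW 264.7 cells in DMEM with 10% FBS and penicillin/streptomycin, 37 °C, 5% CO2, seeded at 200×10^3 per well in 24-well plates. Media replaced at 24 h. Compound in DMSO (0.5% final) added 2 h later, then LPS 60 ng/ml 1 h after that. Media collected 20–24 h after LPS. 3–4 wells per concentration, expressed as % of DMSO vehicle control (mean ± SE).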

RAW264.7 [2] = test: Antiinflammatory activity in mouse RAW264.7 cells assessed as reduction in LPS-induced nitrite production by measuring nitrite levels at 30 uM pretreated for 1 hr followed by LPS-challenge measured after 20 to 24 hrs by Griess assay relative to control; assay type: functional; design: scale not given: the % may be the effect or the level left; outline: as §1
[3] = Solubility of the compound in DMEM media at 30 uM; assay type: physicochemical
[4] = Cytotoxicity against LPS-induced mouse RAW264.7 cells assessed as cell viability at 30 uM pretreated for 1 hr followed by LPS-challenge measured after 20 to 24 hrs by CellTiter 96 aqueous non-radioactive cell proliferation assay; assay type: cell-based; settings: LPS-induced RAW264.7 cells, read-out: Activity; outline: as §1
Danio rerio [5] = organism: Danio rerio; test: Antiangiogenic activity in 24 hrs post fertilized zebra fish embryo harboring fli1:EGFP assessed as intersegmental vessel length at 10 ug/ml after 24 hrs by fluorescence microscopic analysis; assay type: functional
Outline: (§2)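 fli1:EGFP transgenic zebrafish embryos, identified by fluorescence, manually dechorionated at 24 h post fertilization and placed in plates with compound diluted in tank water, vehicle controls alongside. After 24 h exposure, embryos anaesthetized with 0.1% tricaine and intersegmental vessels scored for length (µm) and number. Values given as mean ± S.E.M.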

Danio rerio [6] = organism: Danio rerio; test: Antiangiogenic activity in 24 hrs post fertilized zebra fish embryo harboring fli1:EGFP assessed as number of intersegmental vessel at 10 ug/ml after 24 hrs by fluorescence microscopic analysis; assay type: functional; outline: as §2
Danio rerio [7] = organism: Danio rerio; test: Antiangiogenic activity in 24 hrs post fertilized zebra fish embryo harboring fli1:EGFP assessed as intersegmental vessel length after 24 hrs by fluorescence microscopic analysis; assay type: functional, organism-based; outline: as §2
Danio rerio [8] = organism: Danio rerio; test: Toxicity in 24 hrs post fertilized zebra fish embryo harboring fli1:EGFP at >50 ug/ml; assay type: organism-based; settings: zebrafish, in vivo
Danio rerio [9] = organism: Danio rerio; test: Toxicity in 24 hrs post fertilized zebra fish embryo harboring fli1:EGFP at >5 ug/ml; assay type: organism-based; settings: zebrafish, in vivo
Danio rerio [10] = organism: Danio rerio; test: Antiangiogenic activity in 24 hrs post fertilized zebra fish embryo harboring fli1:EGFP assessed as intersegmental vessel length at 5 ug/ml after 24 hrs by fluorescence microscopic analysis; assay type: functional; outline: as §2
Danio rerio [11] = organism: Danio rerio; test: Antiangiogenic activity in 24 hrs post fertilized zebra fish embryo harboring fli1:EGFP assessed as number of intersegmental vessel at 5 ug/ml after 24 hrs by fluorescence microscopic analysis; assay type: functional; outline: as §2

| solubility [3] | Compound | Activity (RAW264.7 [1]) [%] | Activity (RAW264.7 [2]) [%] | viability at 30 µM [4] [%] | Activity (Danio rerio [5]) [um] | Activity (Danio rerio [6]) | Activity (Danio rerio [7]) | Activity (Danio rerio [8]) | Activity (Danio rerio [9]) | Activity (Danio rerio [10]) [um] | Activity (Danio rerio [11]) |
| --- | --- | --- | --- | --- | --- | --- | --- | --- | --- | --- | --- |
| Insoluble | CC(N1Cc2ccccc2C1=S)C12CC3CC(CC(C3)C1)C2 (stereo not drawn) | 90 | 52 | 84 |  |  |  |  |  |  |  |
|  | O=C1c2ccccc2CN1C12CC3CC(CC1C3)C2 | 52 |  | 74 |  |  |  |  |  |  |  |
|  | O=C1c2cccc([N+](=O)[O-])c2CN1C12CC3CC(CC(O)(C3)C1)C2 | 91 | 94 | 107 |  |  |  |  |  |  |  |
| Insoluble | S=C1c2ccccc2CN1C12CC3CC(CC1C3)C2 | 85 |  | 94 |  |  |  |  |  |  |  |
|  | CC(N1Cc2c(cccc2[N+](=O)[O-])C1=S)C12CC3CC(CC(C3)C1)C2 (stereo not drawn) | 96 | 11.5 | 83 | 86.4 | 22 |  |  |  |  |  |
|  | O=C1c2cccc([N+](=O)[O-])c2CN1C12CC3CC(CC1C3)C2 | 90 | 49 | 92 | 42.8 | 8.6 | Dose-dependent effect | Toxic |  |  |  |
|  | O=C1c2ccccc2CN1CC12CC3CC(CC(C3)C1)C2 | 59 | 50 | 81 | 83.1 | 18.2 |  |  |  |  |  |
| Insoluble | O=C1c2cccc([N+](=O)[O-])c2CN1C12CC3CC(CC(C3)C1)C2 | 86 | 40 | 114 |  |  |  |  |  |  |  |
|  | O=C1c2cccc([N+](=O)[O-])c2CN1CC12CC3CC(CC(C3)C1)C2 | 77 | 55 | 92 |  |  |  |  |  |  |  |
|  | CC(N1Cc2c(cccc2[N+](=O)[O-])C1=O)C12CC3CC(CC(C3)C1)C2 (stereo not drawn) | 72 | 35 | 81 |  |  |  |  |  |  |  |
|  | O=C1c2cccc([N+](=O)[O-])c2CN1C1C2CC3CC(C2)CC1C3 (stereo not drawn) | 65 | 9.2 | 82 |  |  |  |  | Toxic | 48.2 | 14.6 |
|  | O=C1c2ccccc2CN1C12CC3CC(CC(O)(C3)C1)C2 | 80 | 101 | 98 | 105.1 | 19.5 |  |  |  |  |  |
|  | O=C1c2ccccc2CN1C1C2CC3CC(C2)CC1C3 (stereo not drawn) | 58 | 62 | 75 |  |  |  |  |  |  |  |
|  | Nc1cccc2c1CN(C1C3CC4CC(C3)CC1C4)C2=O (stereo not drawn) | 101 | 72 | 99 | 42.1 | 14 | Dose-dependent effect | Toxic |  |  |  |
|  | CC(N1Cc2ccccc2C1=O)C12CC3CC(CC(C3)C1)C2 (stereo not drawn) | 55 | 52 | 82 |  |  |  |  |  |  |  |

Source: ChEMBL document CHEMBL4219084, “Design, synthesis and biological assessment of N-adamantyl, substituted adamantyl and noradamantyl phthalimidines for nitrite, TNF-α and angiogenesis inhibitory activities” (Bioorg Med Chem, 2018)
